Assay type in all cases: functional
The species named for test [1] is Mus musculus. Briefly: Tested for antibody response in mice injected with various Hepatitis B Vaccine at 50 ug/dose in experiment 1. An outline of the steps: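 Female 5-week-old ICR mice, groups of 20, injected subcutaneously with 0.5 mL holding 1.25 μg aqueous hepatitis B vaccine (plasma-derived) mixed with 50 μg analogue in PBS (pH 7.5). Controls were aqueous vaccine alone and alum-adsorbed vaccine at 1.25 μg. Mice bled from vena cava at 6 weeks. Anti-HBs measured by radioimmunoassay; geometric mean titer reported as reciprocal serum dilution, plus responder count.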

Test [2] is filed under the species Mus musculus. Briefly: Tested for antibody response of mice injected with Bovine serum Albumin(BSA) at 5 ug/dose in experiment 5. An outline of the steps:
(§1)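 Female ICR/Ha mice, 5–6 weeks old, groups of six, given one subcutaneous injection between the shoulders of 0.25 mL PBS containing 100 μg BSA monomer plus analogue (dissolved or sonicated). Boosted at day 21 with 100 μg BSA alone, bled at day 31. Anti-BSA passive hemagglutination was run on sheep-RBC-adsorbed sera with twofold dilutions on BSA-coated sheep cells. Result is the group geometric mean reciprocal titer.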

For test [3], the species on record is Mus musculus. Briefly: Tested for antibody response of mice injected with Bovine serum Albumin(BSA) at 5 ug/dose in experiment 1.
The species named for test [4] is Mus musculus. The test can be described thus: Tested for antibody response of mice injected with Bovine serum Albumin(BSA) at 50 ug/dose in experiment 1. The method, boiled down: as §1
The species named for test [5] is Mus musculus. The test can be described thus: Tested for antibody response of mice injected with Bovine serum Albumin(BSA) at 50 ug/dose in experiment 5.
The species named for test [6] is Mus musculus. The test can be described thus: Tested for antibody response of mice injected with Bovine serum Albumin(BSA) at 5 ug/dose in experiment 6. The method, boiled down:
as §1

The species entered for test [7] is Mus musculus. Briefly: Tested for antibody response of mice injected with Bovine serum Albumin(BSA) at 50 ug/dose in experiment 6.
The species named for test [8] is Mus musculus. Briefly: Tested for antibody response of mice injected with Bovine serum Albumin(BSA) at 50 ug/dose in experiment 3. An outline of the steps:
as §1

The species entered for test [9] is Mus musculus. Briefly: Tested for antibody response of mice injected with Bovine serum Albumin(BSA) at 50 ug/dose in experiment 4.
The species named for test [10] is Mus musculus. Briefly: Tested for antibody response of mice injected with Bovine serum Albumin(BSA) at 50 ug/dose in experiment 2. An outline of the steps:
as §1

The structures appear in SMILES notation.

Turning to `CCCCCCCCCCCCCCCCCC(=O)OCC(OC(C)=O)C1OC(O)C(NC(C)=O)C1OC(C)C(=O)N[C@@H](C)C(=O)NC(CCC(=O)O)C(N)=O` (stereo not given in full), the Geometric mean in the test filed under Mus musculus [1] came to 69.6; in the test listed under Mus musculus [2] it was 107.76; in the test listed under Mus musculus [3], 28.12; in the test listed under Mus musculus [4], 1408.52; in the test filed under Mus musculus [5], 215.51.

In the case of `COC1OC(C(O)CO)C(OC(C)C(=O)N[C@@H](C)C(=O)NC(CCC(=O)O)C(N)=O)C1NC(C)=O` (stereo not given in full), the Geometric mean in the test filed under Mus musculus [3] and in the test listed under Mus musculus [4] was 10.7 throughout.

Consider `CCCCCCCCCCCCCCCCCC(=O)NCC1OC(O)C(NC(C)=O)C(O[C@H](C)C(=O)N[C@@H](C)C(=O)NC(CCC(=O)O)C(N)=O)C1O` (stereo not given in full), for which the Geometric mean in the test filed under Mus musculus [3] and in the test filed under Mus musculus [4] was less than 3 each time.

For `CC(=O)NCC1OC(O)C(NC(C)=O)C(O[C@H](C)C(=O)N[C@@H](C)C(=O)NC(CCC(=O)O)C(N)=O)C1O` (stereo not given in full), the Geometric mean is 6.17 in the test listed under Mus musculus [3] and 7.78 in the test listed under Mus musculus [4].

Regarding `CC(=O)NC1C(O)OC(COC(C)=O)C(OC(C)=O)C1O[C@H](C)C(=O)N[C@@H](C)C(=O)NC(CCC(=O)O)C(N)=O` (stereo not given in full), the results for the Geometric mean in the test listed under Mus musculus [3] and in the test listed under Mus musculus [4] were 4.36 and 384, respectively.

As to `CCCCCCCCCCCCCCCCCCCCCC(=O)OC(C)(C)C(=O)OCC1OC(O)C(NC(C)=O)C(O[C@H](C)C(=O)N[C@@H](C)C(=O)NC(CCC(=O)O)C(N)=O)C1O` (stereo not given in full), the Geometric mean in the test filed under Mus musculus [3] is 431; in the test filed under Mus musculus [4] it was 768; in the test filed under Mus musculus [6] it was 823.12; in the test filed under Mus musculus [7], 716.57.

Take `CCCCCCCCCCCCCCCCCCCCCC(=O)OC(C)(C)C(=O)OCC(OC(C)=O)C1OC(O)C(NC(C)=O)C1OC(C)C(=O)N[C@@H](C)C(=O)NC(CCC(=O)O)C(N)=O` (stereo not given in full): the figures for the Geometric mean in the test filed under Mus musculus [1], in the test listed under Mus musculus [3] and in the test filed under Mus musculus [4] were 303.6, 543.06 and 215.51, respectively.

For the compound `CCCCCCCCCCCCCCCCCC(=O)OCC1OC(O)C(NC(C)=O)C(O[C@H](C)C(=O)N[C@@H](C)C(=O)NC(CCC(=O)O)C(N)=O)C1O` (stereo not given in full), the Geometric mean in the test listed under Mus musculus [3] was found to be 271.53; in the test filed under Mus musculus [4], 995.97.

For the compound `CC(=O)NC1C(O)OC(C(COC(C)=O)OC(C)=O)C1OC(C)C(=O)N[C@@H](C)C(=O)NC(CCC(=O)O)C(N)=O` (stereo not given in full), the Geometric mean stood at 38.1 in the test listed under Mus musculus [1]; 31.12 in the test listed under Mus musculus [3]; 271.53 in the test listed under Mus musculus [4]; 13.08 in the test filed under Mus musculus [6]; 113.49 in the test filed under Mus musculus [7].

`CC(=O)N[C@H]1C(O)O[C@H](CO)[C@@H](O)[C@@H]1O[C@H](C)C(=O)N[C@@H](C)C(=O)N[C@H](CCC(=O)O)C(N)=O` (stereo not given in full) [MURAMYL DIPEPTIDE]: the Geometric mean in the test listed under Mus musculus [2] is reported as less than 3; in the test filed under Mus musculus [3], 28.12; in the test listed under Mus musculus [8], 241.9; in the test filed under Mus musculus [9] it was 1536; in the test listed under Mus musculus [10], 215.51; in the test filed under Mus musculus [4] it was 592.21. Moreover, the Geometric mean in the test filed under Mus musculus [5] worked out at 28.26; in the test filed under Mus musculus [7] it was 179.14.

Values taken from ChEMBL document CHEMBL1122124, “Synthesis and immunoadjuvant activities of 2-acetamido-5-O-acetyl-6-O-acyl-2-deoxy-3-O-[(R)-2-propionyl-L-alanyl-D- isoglutamine]-D-glucofuranoses as potential prodrug forms of 6-O-Acyl Derivatives of N-acetylmuramyl dipeptide” (1982).
